Source: paper PMC11792500 (RSC Advances, 2025)
Like-named read-outs stand apart in the source and are kept apart here.

Experiments:
HCT-116 (colon cancer) = test: MTT cytotoxicity assay, HCT-116 colon cancer cells; assay type: cell-based, human; conditions: read-out: IC50 against HCT-116
Outline: (§1)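 Cells (HCT116 or normal dermal fibroblasts) were obtained from ATCC, seeded per doubling time, and grown in RPMI at 37 °C, humidified 5% CO₂. After 48 h exposure to increasing test compound concentrations, MTT at 5 mg ml⁻¹ working concentration was added for 3 h in the dark, followed by DMSO solubilisation with shaking. OD was read at 570/630 nm, viability expressed as treated/untreated × 100, and IC50 ±SD reported from duplicate wells, ≥3 independent runs.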

A549 (lung cancer) = test: MTT cytotoxicity assay, A549 lung cancer cells; assay type: cell-based, human; conditions: for IC50: read-out: IC50 against A549; for lipophilic efficiency (LLE): from cytotoxicity IC50 at A549, DataWarrior
Outline: (§2)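 Cells from ATCC, seeded at densities set by doubling time and kept in RPMI at 37 °C, 5% CO₂. They were exposed to increasing concentrations for 48 h. MTT at 5 mg ml⁻¹ working concentration was added for 3 h in the dark, and crystals were dissolved in DMSO. […] LLE was estimated from these IC50 values and compound physicochemical properties.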

[1] = test system: normal dermal fibroblast cells; test: MTT cytotoxicity assay, normal fibroblasts; assay type: cell-based; conditions: 48 h, read-out: IC50 against normal fibroblasts
Outline: as §1

A549 cell migration = test: Wound healing; assay type: cell-based, human; conditions: A549 cells, 24 h, control 0%; for inhibition of cell migration at IC50: compound at IC50 concentration; for inhibition of cell migration at Sub IC50: compound at sub-IC50 concentration
Outline: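 A549 cells were seeded at 35 000 per culture insert and grown 24 h. Proliferation was blocked with 10 μg ml⁻¹ mitomycin C for 2 h, then cells were washed three times. Cells were exposed to two test concentrations (full and sub-level) and the wound imaged at 0 and 24 h. Wound width was measured, and migration inhibition expressed against the untreated control (0%).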

T47-D (breast cancer) = test: MTT cytotoxicity assay, T47-D breast cancer cells; assay type: cell-based, human; conditions: for IC50: read-out: IC50 against T47-D, MTT, 48 h treatment, ±SD, n = 9; for lipophilic efficiency (LLE): from cytotoxicity IC50 at T47-D (printed H47-D), DataWarrior
Outline: as §2

EGFR kinase = EGFR kinase (Homo sapiens, UniProt P00533); test: EGFR kinase inhibition; assay type: biochemical; conditions: three independent replicates
Chain of EGFR kinase (P00533 25-1210): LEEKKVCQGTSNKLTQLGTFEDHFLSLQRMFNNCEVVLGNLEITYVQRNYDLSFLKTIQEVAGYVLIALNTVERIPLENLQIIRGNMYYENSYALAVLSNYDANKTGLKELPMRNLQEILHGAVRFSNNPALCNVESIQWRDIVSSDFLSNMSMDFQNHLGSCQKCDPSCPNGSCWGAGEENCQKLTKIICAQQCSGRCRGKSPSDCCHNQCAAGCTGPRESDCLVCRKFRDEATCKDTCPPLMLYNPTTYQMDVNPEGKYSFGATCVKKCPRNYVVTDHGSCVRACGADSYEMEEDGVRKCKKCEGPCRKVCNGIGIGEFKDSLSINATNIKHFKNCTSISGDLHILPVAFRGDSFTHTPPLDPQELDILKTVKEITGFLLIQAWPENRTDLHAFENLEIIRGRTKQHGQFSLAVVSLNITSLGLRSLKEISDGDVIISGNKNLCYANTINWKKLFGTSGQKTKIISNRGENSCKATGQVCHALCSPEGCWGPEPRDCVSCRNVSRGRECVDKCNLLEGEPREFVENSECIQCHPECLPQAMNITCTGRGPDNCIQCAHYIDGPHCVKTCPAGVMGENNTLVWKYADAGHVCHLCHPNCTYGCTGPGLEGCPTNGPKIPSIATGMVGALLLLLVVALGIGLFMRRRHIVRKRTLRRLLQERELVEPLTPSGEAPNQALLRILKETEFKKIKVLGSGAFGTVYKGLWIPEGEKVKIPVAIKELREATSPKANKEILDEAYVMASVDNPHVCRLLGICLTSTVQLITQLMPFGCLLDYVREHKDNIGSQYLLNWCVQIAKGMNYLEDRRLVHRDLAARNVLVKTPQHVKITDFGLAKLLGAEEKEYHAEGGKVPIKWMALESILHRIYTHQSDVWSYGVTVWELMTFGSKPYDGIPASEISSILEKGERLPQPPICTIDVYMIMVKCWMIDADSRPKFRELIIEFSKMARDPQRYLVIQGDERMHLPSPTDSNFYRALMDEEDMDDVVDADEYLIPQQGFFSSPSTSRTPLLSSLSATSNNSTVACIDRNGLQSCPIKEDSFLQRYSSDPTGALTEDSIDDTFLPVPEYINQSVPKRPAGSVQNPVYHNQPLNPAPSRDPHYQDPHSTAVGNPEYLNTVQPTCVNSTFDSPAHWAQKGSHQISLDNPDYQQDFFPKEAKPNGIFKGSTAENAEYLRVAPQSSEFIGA

[2] = MTT, 48 h treatment, ±SD, n = 9

| Structure (SMILES) | IC50 (A549 (lung cancer); Homo sapiens, A549, 48 h) [µM] | IC50 [1] [µM] | IC50 (HCT-116 (colon cancer); Homo sapiens, HCT-116, 48 h) [µM] | also measured |
| --- | --- | --- | --- | --- |
| O=c1[nH]cc(F)c(=O)[nH]1 [5-FU, reference compound] | – | – | – | IC50 (HCT-116 (colon cancer); [2]): 11 ± 0.7 µM |
| C#CCOc1ccc(/C=N\NC(=O)c2ccccc2)cc1 [7a, (Z)-N′-(4-(prop-2-yn-1-yloxy)benzylidene)benzohydrazide] | 200 ± 4 | > 500 | 237 ± 6 | – |
| C#CCOc1ccc(/C=N\Nc2ccc([N+](=O)[O-])cc2[N+](=O)[O-])cc1 [7c, (Z)-1-(2,4-dinitrophenyl)-2-(4-(prop-2-yn-1-yloxy)benzylidene)hydrazine] | 156 ± 4 | > 500 | 209 ± 5 | – |
| C#CCOc1ccc(/C=N\NC(N)=S)cc1 [7d, (Z)-2-(4-(prop-2-yn-1-yloxy)benzylidene)hydrazine-1-carbothioamide] | 128 ± 5 | > 500 | 261 ± 6 | – |
| O=C(Cn1cc(COc2ccc(/C=N/NC(=O)c3ccccc3)cc2)nn1)Nc1nc2ccccc2s1 [8a, (E)-N-(benzo[d]thiazol-2-yl)-2-(4-((4-((2-benzoylhydrazono)-methyl)phenoxy)methyl)-1H-1,2,3-triazol-1-yl)acetamide] | 18 ± 1 | > 500 | 84 ± 3 | inhibition of cell migration at IC50 (A549 cell migration): 92.4%; inhibition of cell migration at Sub IC50 (A549 cell migration): 44.8%; IC50 (T47-D (breast cancer)): 17 ± 1 µM; % of EGFR inhibition (EGFR kinase): 98.5 ± 3.1% |
| Cc1ccc2nc(NC(=O)Cn3cc(COc4ccc(/C=N/NC(=O)c5ccccc5)cc4)nn3)sc2c1 [8b, (E)-2-(4-((4-((2-benzoylhydrazono)methyl)phenoxy)methyl)-1H-1,2,3-triazol-1-yl)-N-(6-methylbenzo[d]thiazol-2-yl)acetamide] | 21 ± 1 | > 500 | 94 ± 1 | inhibition of cell migration at IC50 (A549 cell migration): 78.9%; inhibition of cell migration at Sub IC50 (A549 cell migration): 49.8%; IC50 (T47-D (breast cancer)): 13 ± 1 µM; % of EGFR inhibition (EGFR kinase): 96.8 ± 2.1% |
| CS(=O)(=O)c1ccc2nc(NC(=O)Cn3cc(COc4ccc(/C=N/NC(=O)c5ccccc5)cc4)nn3)sc2c1 [8c, (E)-2-(4-((4-((2-benzoylhydrazono)methyl)phenoxy)methyl)-1H-1,2,3-triazol-1-yl)-N-(6-(methylsulfonyl)benzo[d]thiazol-2-yl)acetamide] | 25 ± 1 | > 500 | 48 ± 2 | lipophilic efficiency (LLE) (A549 (lung cancer)): 1.84; lipophilic efficiency (LLE) (T47-D (breast cancer)): 1.93; % of EGFR inhibition (EGFR kinase): 92.3 ± 3.1% |
| O=C(Cn1cc(COc2ccc(/C=N/NC(=O)c3ccncc3)cc2)nn1)Nc1nc2ccccc2s1 [8d, (E)-N-(benzo[d]thiazol-2-yl)-2-(4-((4-((2-isonicotinoylhydrazono)methyl)phenoxy)methyl)-1H-1,2,3-triazol-1-yl)acetamide] | 38 ± 2 | > 500 | 100 ± 2 | – |
| Cc1ccc2nc(NC(=O)Cn3cc(COc4ccc(/C=N/NC(=O)c5ccncc5)cc4)nn3)sc2c1 [8e, (E)-2-(4-((4-((2-isonicotinoylhydrazono)methyl)phenoxy)methyl)-1H-1,2,3-triazol-1-yl)-N-(6-methylbenzo[d]thiazol-2-yl)acetamide] | 92 ± 2 | > 500 | 207 ± 5 | – |
| CS(=O)(=O)c1ccc2nc(NC(=O)Cn3cc(COc4ccc(/C=N/NC(=O)c5ccncc5)cc4)nn3)sc2c1 [8f, (E)-2-(4-((4-((2-isonicotinoylhydrazono)methyl)phenoxy)methyl)-1H-1,2,3-triazol-1-yl)-N-(6-(methylsulfonyl)benzo[d]thiazol-2-yl)acetamide] | 38 ± 2 | > 500 | 149 ± 3 | lipophilic efficiency (LLE) (A549 (lung cancer)): 2.66; lipophilic efficiency (LLE) (T47-D (breast cancer)): 2.58 |
| O=C(Cn1cc(COc2ccc(/C=N\Nc3ccc([N+](=O)[O-])cc3[N+](=O)[O-])cc2)nn1)Nc1nc2ccccc2s1 [8g, (Z)-N-(benzo[d]thiazol-2-yl)-2-(4-((4-((2-(2,4-dinitrophenyl)hydrazono)methyl)phenoxy)methyl)-1H-1,2,3-triazol-1-yl)acetamide] | 103 ± 5 | > 500 | 109 ± 3 | – |
| CS(=O)(=O)c1ccc2nc(NC(=O)Cn3cc(COc4ccc(/C=N\Nc5ccc([N+](=O)[O-])cc5[N+](=O)[O-])cc4)nn3)sc2c1 [8i, (Z)-2-(4-((4-((2-(2,4-dinitrophenyl)hydrazono)methyl)phenoxy)methyl)-1H-1,2,3-triazol-1-yl)-N-(6-(methylsulfonyl)benzo[d]thiazol-2-yl)acetamide] | 89 ± 4 | > 500 | 162 ± 5 | lipophilic efficiency (LLE) (A549 (lung cancer)): 1.50; lipophilic efficiency (LLE) (T47-D (breast cancer)): 1.52 |
| NC(=S)N/N=C\c1ccc(OCc2cn(CC(=O)Nc3nc4ccccc4s3)nn2)cc1 [8j, (Z)-N-(benzo[d]thiazol-2-yl)-2-(4-((4-((2-carbamothioylhydrazono)methyl)phenoxy)methyl)-1H-1,2,3-triazol-1-yl)acetamide] | 63 ± 2 | > 500 | 190 ± 4 | lipophilic efficiency (LLE) (A549 (lung cancer)): 1.82; lipophilic efficiency (LLE) (T47-D (breast cancer)): 1.81 |
| Cc1ccc2nc(NC(=O)Cn3cc(COc4ccc(/C=N\NC(N)=S)cc4)nn3)sc2c1 [8k, (Z)-2-(4-((4-((2-carbamothioylhydrazono)methyl)phenoxy)methyl)-1H-1,2,3-triazol-1-yl)-N-(6-methylbenzo[d]thiazol-2-yl)acetamide] | 138 ± 4 | > 500 | 170 ± 7 | – |
| CS(=O)(=O)c1ccc2nc(NC(=O)Cn3cc(COc4ccc(/C=N\NC(N)=S)cc4)nn3)sc2c1 [8l, (Z)-2-(4-((4-((2-carbamothioylhydrazono)methyl)phenoxy)methyl)-1H-1,2,3-triazol-1-yl)-N-(6-(methylsulfonyl)benzo[d]thiazol-2-yl)acetamide] | 142 ± 3 | > 500 | 180 ± 4 | – |
| N.N.[Cl][Pt][Cl] [Cisplatin, reference compound] | – | – | – | IC50 (A549 (lung cancer); [2]): 22 ± 1 µM |
